# Results as given in ChEMBL document CHEMBL2375359, “Synthesis and antibacterial evaluation of novel pleuromutilin derivatives” (2013).
# System: Staphylococcus aureus
# Assay: Antibacterial activity against methicillin-resistant Staphylococcus aureus at 320 ug/ml after 24 hrs by Oxford cup assay
# Assay type: functional
# Conditions: read-out: IZ
# Summary of the method: (§1)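 Oxford cup diffusion: clinical isolate inoculum in 0.9% saline set by McFarland standard, spread evenly on nutrient agar. Cups placed equidistant on the surface and filled with compound solutions prepared as for the agar dilution test, at several concentrations. Inhibition zone measured after 24 h at 37 °C.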
row,SMILES,zone of inhibition at 320 µg/mL
1,C=C[C@]1(C)C[C@@H](OC(=O)CSC(C)(C)CNC(=O)[C@H](N)C(C)C)[C@]2(C)[C@H](C)CC[C@]3(CCC(=O)[C@H]32)[C@@H](C)[C@@H]1O [VALNEMULIN],25.8 mm

# System: Streptococcus agalactiae
# Assay: Antibacterial activity against Streptococcus agalactiae after 48 hrs by agar dilution method
# Assay type: functional
# Conditions: not given
# Summary of the method: (§2)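 Agar dilution per NCCLS on clinical isolates. 2-fold serial dilutions of compound (2 mL) mixed into 18 mL hot Mueller-Hinton agar. Inoculum from blood slants, adjusted to approx. 10⁵–10⁶ cfu/mL in sterile 0.90% NaCl, then spotted onto the plates. Incubated 36.5 °C, 48 h. MIC is the lowest concentration giving complete growth inhibition. Run in triplicate at pH 7.40.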
row,SMILES,MIC
1,C=C[C@]1(C)C[C@@H](OC(=O)CSC(C)(C)CNC(=O)[C@H](N)C(C)C)[C@]2(C)[C@H](C)CC[C@]3(CCC(=O)[C@H]32)[C@@H](C)[C@@H]1O [VALNEMULIN],0.5 µg/mL

# System: Staphylococcus epidermidis
# Assay: Antibacterial activity against methicillin-resistant Staphylococcus epidermidis at 80 ug/ml after 24 hrs by Oxford cup assay
# Assay type: functional
# Conditions: read-out: IZ
# Summary of the method: as §1
row,SMILES,zone of inhibition at 80 µg/mL
1,C=C[C@]1(C)C[C@@H](OC(=O)CSC(C)(C)CNC(=O)[C@H](N)C(C)C)[C@]2(C)[C@H](C)CC[C@]3(CCC(=O)[C@H]32)[C@@H](C)[C@@H]1O [VALNEMULIN],22.6 mm

# System: Escherichia coli
# Assay: Antibacterial activity against Escherichia coli at 160 ug/ml after 24 hrs by Oxford cup assay
# Assay type: functional
# Conditions: read-out: IZ
# Summary of the method: (§3)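 Oxford cup diffusion with clinical isolates. Inoculum made in 0.9% saline to a McFarland standard and spread evenly on nutrient agar. Compound solutions, prepared as for the agar dilution test, were added at the stated concentration to Oxford cups set equidistant on the agar surface. Inhibition zones were measured after 24 h at 37 °C.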
row,SMILES,zone of inhibition at 160 µg/mL
1,C=C[C@]1(C)C[C@@H](OC(=O)CSC(C)(C)CNC(=O)[C@H](N)C(C)C)[C@]2(C)[C@H](C)CC[C@]3(CCC(=O)[C@H]32)[C@@H](C)[C@@H]1O [VALNEMULIN],23.7 mm

# System: Streptococcus agalactiae
# Assay: Antibacterial activity against Streptococcus agalactiae at 80 ug/ml after 24 hrs by Oxford cup assay
# Assay type: functional
# Conditions: read-out: IZ
# Summary of the method: as §3
row,SMILES,zone of inhibition at 80 µg/mL
1,C=C[C@]1(C)C[C@@H](OC(=O)CSC(C)(C)CNC(=O)[C@H](N)C(C)C)[C@]2(C)[C@H](C)CC[C@]3(CCC(=O)[C@H]32)[C@@H](C)[C@@H]1O [VALNEMULIN],12.8 mm

# System: Escherichia coli
# Assay: Antibacterial activity against Escherichia coli after 48 hrs by agar dilution method
# Assay type: functional
# Conditions: not given
# Summary of the method: as §2
row,SMILES,MIC
1,C=C[C@]1(C)C[C@@H](OC(=O)CSC(C)(C)CNC(=O)[C@H](N)C(C)C)[C@]2(C)[C@H](C)CC[C@]3(CCC(=O)[C@H]32)[C@@H](C)[C@@H]1O [VALNEMULIN],0.5 µg/mL

# System: Escherichia coli
# Assay: Antibacterial activity against Escherichia coli at 80 ug/ml after 24 hrs by Oxford cup assay
# Assay type: functional
# Conditions: read-out: IZ
# Summary of the method: as §3
row,SMILES,zone of inhibition at 80 µg/mL
1,C=C[C@]1(C)C[C@@H](OC(=O)CSC(C)(C)CNC(=O)[C@H](N)C(C)C)[C@]2(C)[C@H](C)CC[C@]3(CCC(=O)[C@H]32)[C@@H](C)[C@@H]1O [VALNEMULIN],19.5 mm

# System: Staphylococcus aureus
# Assay: Antibacterial activity against methicillin-resistant Staphylococcus aureus after 48 hrs by agar dilution method
# Assay type: functional
# Conditions: not given
# Summary of the method: (§4)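 Agar dilution per NCCLS: 2-fold serial dilutions incorporated into hot Mueller-Hinton agar. Clinical isolates grown from blood slants, suspended in sterile 0.90% NaCl to about 10⁵–10⁶ cfu/mL, spotted onto plates. Incubation 36.5 °C, 48 h. MIC taken as the lowest concentration giving complete growth inhibition. Run in triplicate at pH 7.40.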
row,SMILES,MIC
1,C=C[C@]1(C)C[C@@H](OC(=O)CSC(C)(C)CNC(=O)[C@H](N)C(C)C)[C@]2(C)[C@H](C)CC[C@]3(CCC(=O)[C@H]32)[C@@H](C)[C@@H]1O [VALNEMULIN],0.125 µg/mL

# System: Staphylococcus aureus
# Assay: Antibacterial activity against methicillin-resistant Staphylococcus aureus at 80 ug/ml after 24 hrs by Oxford cup assay
# Assay type: functional
# Conditions: read-out: IZ
# Summary of the method: as §1
row,SMILES,zone of inhibition at 80 µg/mL
1,C=C[C@]1(C)C[C@@H](OC(=O)CSC(C)(C)CNC(=O)[C@H](N)C(C)C)[C@]2(C)[C@H](C)CC[C@]3(CCC(=O)[C@H]32)[C@@H](C)[C@@H]1O [VALNEMULIN],20.4 mm

# System: Staphylococcus epidermidis
# Assay: Antibacterial activity against methicillin-resistant Staphylococcus epidermidis at 160 ug/ml after 24 hrs by Oxford cup assay
# Assay type: functional
# Conditions: read-out: IZ
# Summary of the method: as §1
row,SMILES,zone of inhibition at 160 µg/mL
1,C=C[C@]1(C)C[C@@H](OC(=O)CSC(C)(C)CNC(=O)[C@H](N)C(C)C)[C@]2(C)[C@H](C)CC[C@]3(CCC(=O)[C@H]32)[C@@H](C)[C@@H]1O [VALNEMULIN],25.9 mm

# System: Staphylococcus aureus
# Assay: Antibacterial activity against methicillin-resistant Staphylococcus aureus at 160 ug/ml after 24 hrs by Oxford cup assay
# Assay type: functional
# Conditions: read-out: IZ
# Summary of the method: as §1
row,SMILES,zone of inhibition at 160 µg/mL
1,C=C[C@]1(C)C[C@@H](OC(=O)CSC(C)(C)CNC(=O)[C@H](N)C(C)C)[C@]2(C)[C@H](C)CC[C@]3(CCC(=O)[C@H]32)[C@@H](C)[C@@H]1O [VALNEMULIN],22.9 mm

# System: Streptococcus agalactiae
# Assay: Antibacterial activity against Streptococcus agalactiae at 160 ug/ml after 24 hrs by Oxford cup assay
# Assay type: functional
# Conditions: read-out: IZ
# Summary of the method: as §3
row,SMILES,zone of inhibition at 160 µg/mL
1,C=C[C@]1(C)C[C@@H](OC(=O)CSC(C)(C)CNC(=O)[C@H](N)C(C)C)[C@]2(C)[C@H](C)CC[C@]3(CCC(=O)[C@H]32)[C@@H](C)[C@@H]1O [VALNEMULIN],14.5 mm

# System: Streptococcus agalactiae
# Assay: Antibacterial activity against Streptococcus agalactiae at 320 ug/ml after 24 hrs by Oxford cup assay
# Assay type: functional
# Conditions: read-out: IZ
# Summary of the method: as §3
row,SMILES,zone of inhibition at 320 µg/mL
1,C=C[C@]1(C)C[C@@H](OC(=O)CSC(C)(C)CNC(=O)[C@H](N)C(C)C)[C@]2(C)[C@H](C)CC[C@]3(CCC(=O)[C@H]32)[C@@H](C)[C@@H]1O [VALNEMULIN],15.8 mm

# System: Escherichia coli
# Assay: Antibacterial activity against Escherichia coli at 320 ug/ml after 24 hrs by Oxford cup assay
# Assay type: functional
# Conditions: read-out: IZ
# Summary of the method: as §3
row,SMILES,zone of inhibition at 320 µg/mL
1,C=C[C@]1(C)C[C@@H](OC(=O)CSC(C)(C)CNC(=O)[C@H](N)C(C)C)[C@]2(C)[C@H](C)CC[C@]3(CCC(=O)[C@H]32)[C@@H](C)[C@@H]1O [VALNEMULIN],24.5 mm

# System: Staphylococcus epidermidis
# Assay: Antibacterial activity against methicillin-resistant Staphylococcus epidermidis at 320 ug/ml after 24 hrs by Oxford cup assay
# Assay type: functional
# Conditions: read-out: IZ
# Summary of the method: as §1
row,SMILES,zone of inhibition at 320 µg/mL
1,C=C[C@]1(C)C[C@@H](OC(=O)CSC(C)(C)CNC(=O)[C@H](N)C(C)C)[C@]2(C)[C@H](C)CC[C@]3(CCC(=O)[C@H]32)[C@@H](C)[C@@H]1O [VALNEMULIN],27.5 mm

# System: Staphylococcus epidermidis
# Assay: Antibacterial activity against methicillin-resistant Staphylococcus epidermidis after 48 hrs by agar dilution method
# Assay type: functional
# Conditions: not given
# Summary of the method: as §4
row,SMILES,MIC
1,C=C[C@]1(C)C[C@@H](OC(=O)CSC(C)(C)CNC(=O)[C@H](N)C(C)C)[C@]2(C)[C@H](C)CC[C@]3(CCC(=O)[C@H]32)[C@@H](C)[C@@H]1O [VALNEMULIN],0.5 µg/mL
